Tb MetRS inh: T. brucei MetRS inhibitors, primary screen, biochemical, luminescence; methionyl-tRNA synthetase (Trypanosoma brucei brucei); purified T. brucei MetRS, ATP depletion, Kinase-Glo luminescence; inhibition, % at 11.9 µM; 360,000 compounds, 0.4% hits;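 active = inhibition above a per-plate cutoff of the control wells' mean inhibition plus 3 SD, cut at about 5.5% in these data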;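 note: 0% = DMSO wells median and 100% = median of wells with control inhibitor compound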
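assay system = parasite MetRS enzyme | timing = 15 min preincubation, 2 h reaction, all 25 °C | evaluation = percent inhibition relative to median high and low control wells | medium = HEPES buffer containing pyrophosphatase, BSA, spermine, DTT | compound = single dose, 11.9 µM final nominal, 0.9% final DMSO | detection = Kinase-Glo luminescence, ATP depletion format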
WT yeast gro inh: growth inhibition of WT strain, primary screen, mitochondrial fusion inhibitor project, WT and mutant strains, chemical genetic | mitochondrial fusion phenotypic screen | inhibition, % at 10 µM | AID 1362, 2008 | 190,000 compounds, 2.1% hits; in the data active = inhibition above about 58%; tested in S. cerevisiae
CHOP inh: inhibitors of CHOP promoter induction, primary screen, cell-based, unfolded protein response, luciferase reporter; CHO-K1 CHOP-promoter luciferase, tunicamycin-induced, 15-18 h; inhibition, % at 10 µM; 220,000 compounds, 3.8% hits;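 active = compounds that reduced the stress-induced luciferase reporter signal by more than about 70% of percent inhibition, limit read from the data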;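 note: 0% = tunicamycin plus vehicle and 100% = wells without tunicamycin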
EBV gp42 inh: Epstein-Barr virus gp42 inhibitors, primary screen, biochemical, uHTS, fluorescence polarization | Glycoprotein 42 (Epstein-Barr virus (strain AG876)), Q1HVG2 | Fluorescence polarization binding assay, mP read-out | inhibition, % (tested at 21.74 µM) | 220,000 compounds, 0.42% hits; in the data active = inhibition above about 50%
Target sequence (Q1HVG2 whole entry, looked up): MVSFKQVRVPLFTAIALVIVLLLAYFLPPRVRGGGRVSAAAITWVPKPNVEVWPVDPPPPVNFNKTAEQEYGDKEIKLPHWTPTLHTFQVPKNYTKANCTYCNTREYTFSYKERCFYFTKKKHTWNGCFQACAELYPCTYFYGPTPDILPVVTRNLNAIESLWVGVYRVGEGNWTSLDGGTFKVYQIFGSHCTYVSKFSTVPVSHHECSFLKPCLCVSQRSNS
NR3A LBD binder: binders of NR3A ligand-binding domain, primary screen, biophysical, differential scanning fluorimetry, uHTS. Tm shift relative to glycine control, % at 25 µM. 340,000 compounds, 2.5% hits. NR3A LBD differential scanning fluorimetry, Tm shift; 0% = protein alone, 100% = glycine-bound protein. AID 1259313, 2017. Glutamate receptor ionotropic, NMDA 3A (GRIN3A) ligand-binding domain;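 active = melting temperature shift of at least 10% of the positive control shift, at one fixed dose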
MPTP inh: mitochondrial permeability transition pore inhibitors, primary screen, biochemical, isolated mouse mitochondria, absorbance; Ca2+ swelling absorbance, 30 min; inhibition, % at 10 µM; 360,000 compounds, 1.4% hits; AID 602449, 2012;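 active = inhibition of 50% or more, scaled per plate between neutral and stimulator controls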;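 note: 0% = DMSO wells given calcium and 100% = 1 mM EGTA wells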
Active calls of the source: *; x = no result given. Rows were chosen to be rich in hits. Some 6.4% of all compounds tested hit in one or more screens of this group.

SMILES | Tb MetRS inh | WT yeast gro inh | CHOP inh | EBV gp42 inh | NR3A LBD binder | MPTP inh
O=c1cc(-c2ccccc2Cl)oc2cc(O)cc(O)c12 | 0 | 9 | 28 | -4 | -3 | 13
CC(O)c1cccc(NC(=O)Nc2cccc(NC(=O)Nc3cccc(C(C)O)c3)c2)c1 (stereo not drawn) | 0 | x | x | x | 27* | 0
Cc1cc(C)cc(C(=O)NCC(=O)OCc2c(C)noc2C)c1 | -1 | 14 | -4 | 7 | 1 | 0
CCOC(=S)SCC(=O)Nc1nc(-c2ccccc2)cs1 | -1 | 80* | -42 | 8 | -17 | 1
CCOc1ccc(NC(=S)Nc2ccc(OC)cc2)cc1 | 0 | -2 | 16 | 6 | -6 | 3
c1coc(-c2nc3c4c5c(sc4ncn3n2)CCCC5)c1 | 0 | -6 | 79* | -22 | 1 | 0
Cc1cc(NC(=O)CCC(=O)N(C2CC2)C2(C(=O)NC3CCCC3)CCC(C)CC2)no1 (stereo not drawn) | -1 | 2 | 40 | -24 | 0 | -1
Cc1ccc(OCC(=O)NCCNC(=O)COc2ccc(C)cc2)cc1 | -1 | x | x | x | 0 | 1
Cc1ccc(C(C(=O)NC2CCCC2)N(Cc2ccc(F)cc2)C(=O)c2csnn2)o1 (stereo not drawn) | -1 | -3 | 71* | -10 | 2 | 0
COC(=O)c1ccc(NC(=O)C(=O)N2CCN(C(=S)NCCc3ccccc3)CC2)cc1 | -1 | 26 | 37 | 9 | 15* | -1
O=C(CCc1ccccc1)N/N=C\C1CC=CCC1 (stereo not drawn) | 0 | x | x | x | -3 | 0
O=C(Nc1nc2c(s1)CCc1ccccc1-2)c1cccs1 | -2 | 10 | 49 | -11 | 5 | 4
Cc1ccc(C(C)C)c(OCc2ccc(C(=O)N/N=C/c3ccc(O)c(O)c3)cc2)c1 | 0 | -12 | 84* | 5 | 34* | 42
CNC[C@H]1Oc2ccc(NC(=O)Nc3ccc4c(c3)OCO4)cc2C(=O)N([C@H](C)CO)C[C@@H]1C | 0 | x | x | x | -3 | -1
O=C(Nc1nc2ccc(Cl)cc2s1)c1ccc(Br)o1 | 0 | 15 | 74* | -26 | 9 | -4
COc1ccc(N(CC(=O)N2CCN(c3ccc(F)cc3)CC2)S(=O)(=O)c2c(C)n[nH]c2C)cc1 | 0 | -4 | 13 | 2 | 3 | -1
O=C(CN1C(=O)NC(Cc2ccccc2)C1=O)Nc1ccc(OC(F)(F)F)cc1 (stereo not drawn) | 0 | x | x | x | 15* | 0
O=C(C[C@H]1C(=O)N(c2ccc(Br)cc2)C[C@@H]1Cc1ccccc1)Nc1ccccc1 | 0 | x | x | x | x | -2
Cc1cc(C)c2nc(N3CCC(C(=O)NCCCN4CC(C)CC(C)C4)CC3)sc2c1 (stereo not drawn) | 3 | 69* | -19 | 0 | 1 | -8
CC/C(=N/OC(=O)c1cccc(C)c1)C(=O)c1cccs1 | 1 | 11 | 75* | -10 | 0 | -1
CC(C)CN1CCC(=O)NC1=S | 0 | x | x | x | -2 | -2
C/C(N)=C(/C#N)C(=O)CSc1nnc(Nc2ccccc2)s1 | 0 | 2 | -22 | 124* | -23 | 2
O=C(N/N=C/c1c[nH]c2ccccc12)c1ccc([N+](=O)[O-])cc1Cl | 1 | x | x | x | 4 | 2
O=C(Nc1ccc2nc(-c3ccccc3)[nH]c2c1)c1cccs1 | -1 | -7 | x | -12 | 30* | 2
COc1ccc(NC(=O)/C(C#N)=C/c2ccc(Sc3nncn3C)c([N+](=O)[O-])c2)cc1 | 0 | 7 | -10 | -7 | 2 | -1
CCn1ccnc1CN(C)Cc1cn(-c2ccc(C)cc2)nc1-c1ccc(F)cc1 | 0 | 67 | 75* | -5 | 0 | -2
O=C1/C(=C/c2cccc([N+](=O)[O-])c2)CSc2ccc(Cl)cc21 | 0 | x | 16 | -15 | -7 | 6
O=C(O)C/C(=C\c1cccc(NC(=O)c2ccccc2Cl)c1)c1nc2ccccc2s1 | 1 | x | -4 | 9 | -1 | 6
CC(=O)Nc1ccc(S(=O)(=O)NC2=C(N3CCN(Cc4ccccc4)CC3)C(=O)c3ccccc3C2=O)cc1 | 0 | 19 | 28 | -7 | -5 | 2
CCC(=O)Nc1ccc(N/C(N)=N/c2nc(C)cc(C)n2)cc1 | -1 | x | 3 | 3 | 1 | 4
